Measured values taken from ChEMBL document CHEMBL1132453, “Heteroarotinoids inhibit head and neck cancer cell lines in vitro and in vivo through both RAR and RXR retinoic acid receptors” (J Med Chem, 1999).

Experiments:
SCC-2 (Homo sapiens) [1] = test: Inhibition of SCC-2 cell proliferation; parameters: concentration or dose not given beside the values
SCC-38 (Homo sapiens) [2] = test: Inhibition of SCC-38 cell proliferation; parameters: concentration or dose not given beside the values
[3] = biological target: T1, Retinoic acid receptor beta (Homo sapiens, UniProt P10826); test: Transcriptional activation in CV-1 cells expressing human Retinoic acid receptor RAR beta; assay type: cell-based
T1 sequence (P10826 whole entry): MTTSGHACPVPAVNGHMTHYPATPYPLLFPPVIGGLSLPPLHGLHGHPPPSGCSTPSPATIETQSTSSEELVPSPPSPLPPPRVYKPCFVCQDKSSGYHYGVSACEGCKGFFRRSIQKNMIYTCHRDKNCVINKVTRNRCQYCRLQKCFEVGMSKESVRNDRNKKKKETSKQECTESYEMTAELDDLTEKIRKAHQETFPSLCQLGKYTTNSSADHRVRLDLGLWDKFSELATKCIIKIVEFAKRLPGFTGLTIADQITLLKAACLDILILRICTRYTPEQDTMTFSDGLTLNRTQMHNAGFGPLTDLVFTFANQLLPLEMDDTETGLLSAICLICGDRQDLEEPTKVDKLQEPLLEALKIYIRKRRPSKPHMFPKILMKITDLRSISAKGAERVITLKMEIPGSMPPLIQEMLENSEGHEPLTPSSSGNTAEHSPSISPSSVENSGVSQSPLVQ
Summary of the method: (§1)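 CV-1 cells were plated at 7.5 × 10^4/well and transfected 24 h later (FuGENE6). Each well got a receptor vector (human RARα/β/γ in pECE or mouse RXRα/β/γ in pSG5), a βRARE-tk-CAT reporter and a β-actin-βGal control. After 16-18 h, ligand was added in 10-fold steps from 10^-10 to 10^-5 M (0.01% DMSO) for 24 h. CAT was measured by ELISA and normalised to βGal. Triplicates, repeated at least twice.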

[4] = biological target: T2, Retinoic acid receptor RXR-gamma (Mus musculus, UniProt P28705); test: Transcriptional activation of CV-1 cells expressing murine Retinoid X receptor RXR gamma; assay type: cell-based
T2 sequence (P28705 whole entry): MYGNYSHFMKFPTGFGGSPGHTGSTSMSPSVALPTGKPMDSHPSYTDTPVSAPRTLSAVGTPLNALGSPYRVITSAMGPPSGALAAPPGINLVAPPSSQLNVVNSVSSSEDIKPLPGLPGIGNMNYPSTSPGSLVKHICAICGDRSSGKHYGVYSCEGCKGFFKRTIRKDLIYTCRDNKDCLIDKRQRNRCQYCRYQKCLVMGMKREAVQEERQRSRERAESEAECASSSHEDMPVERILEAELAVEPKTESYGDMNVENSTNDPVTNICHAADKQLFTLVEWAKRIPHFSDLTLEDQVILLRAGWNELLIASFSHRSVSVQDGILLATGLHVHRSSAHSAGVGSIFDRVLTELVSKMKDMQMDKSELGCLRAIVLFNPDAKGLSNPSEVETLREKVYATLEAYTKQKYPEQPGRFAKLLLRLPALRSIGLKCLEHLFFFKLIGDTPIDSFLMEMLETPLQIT
Summary of the method: as §1

[5] = biological target: T3, Retinoic acid receptor alpha (Homo sapiens, UniProt P10276); test: Transcriptional activation in CV-1 cells expressing human Retinoic acid receptor RAR alpha; assay type: cell-based
T3 sequence (P10276 whole entry): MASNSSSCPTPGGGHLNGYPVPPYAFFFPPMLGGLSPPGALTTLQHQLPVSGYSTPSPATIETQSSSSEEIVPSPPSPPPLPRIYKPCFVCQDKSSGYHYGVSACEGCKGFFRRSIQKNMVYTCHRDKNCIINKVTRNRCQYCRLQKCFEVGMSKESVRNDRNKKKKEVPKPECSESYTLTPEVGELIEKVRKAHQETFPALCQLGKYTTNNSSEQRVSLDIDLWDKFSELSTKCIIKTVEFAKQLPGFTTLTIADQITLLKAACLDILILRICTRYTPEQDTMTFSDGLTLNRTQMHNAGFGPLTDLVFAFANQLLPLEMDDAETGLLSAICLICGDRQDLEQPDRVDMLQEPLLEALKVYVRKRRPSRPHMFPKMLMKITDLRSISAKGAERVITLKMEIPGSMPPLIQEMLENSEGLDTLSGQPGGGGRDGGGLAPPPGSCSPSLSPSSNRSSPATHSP
Summary of the method: as §1

[6] = biological target: T4, Retinoic acid receptor gamma (Homo sapiens, UniProt P13631); test: Transcriptional activation in CV-1 cells expressing human Retinoic acid receptor RAR gamma; assay type: cell-based
T4 sequence (P13631 whole entry): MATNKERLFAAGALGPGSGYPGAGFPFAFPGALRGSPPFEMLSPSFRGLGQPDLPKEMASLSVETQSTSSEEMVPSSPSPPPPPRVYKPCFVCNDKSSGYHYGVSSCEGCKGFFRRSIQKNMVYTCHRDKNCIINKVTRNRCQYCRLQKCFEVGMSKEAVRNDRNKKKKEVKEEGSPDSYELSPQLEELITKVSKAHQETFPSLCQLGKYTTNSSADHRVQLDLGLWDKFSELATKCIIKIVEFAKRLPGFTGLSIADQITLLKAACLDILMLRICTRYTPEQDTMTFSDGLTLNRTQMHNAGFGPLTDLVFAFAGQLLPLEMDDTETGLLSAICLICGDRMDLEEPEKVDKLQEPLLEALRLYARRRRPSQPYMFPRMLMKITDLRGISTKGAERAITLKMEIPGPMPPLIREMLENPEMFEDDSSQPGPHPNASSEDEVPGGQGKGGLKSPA
Summary of the method: as §1

[7] = biological target: T5, Retinoic acid receptor RXR-alpha (Mus musculus, UniProt P28700); test: Transcriptional activation of CV-1 cells expressing murine Retinoid X receptor RXR alpha; assay type: cell-based
T5 sequence (P28700 whole entry): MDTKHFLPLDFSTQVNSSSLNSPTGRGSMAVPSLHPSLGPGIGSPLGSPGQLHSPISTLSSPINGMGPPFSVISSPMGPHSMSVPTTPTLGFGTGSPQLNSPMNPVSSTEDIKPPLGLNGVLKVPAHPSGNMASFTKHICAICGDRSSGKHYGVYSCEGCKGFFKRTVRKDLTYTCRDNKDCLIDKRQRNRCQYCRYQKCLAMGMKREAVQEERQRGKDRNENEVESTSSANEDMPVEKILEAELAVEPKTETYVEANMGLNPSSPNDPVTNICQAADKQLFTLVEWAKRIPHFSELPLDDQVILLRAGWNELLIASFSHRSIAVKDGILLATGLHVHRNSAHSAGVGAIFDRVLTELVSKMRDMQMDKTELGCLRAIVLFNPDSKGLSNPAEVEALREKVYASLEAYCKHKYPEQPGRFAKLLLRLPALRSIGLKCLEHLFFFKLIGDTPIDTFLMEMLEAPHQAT
Summary of the method: as §1

[8] = biological target: T6, Retinoic acid receptor RXR-beta (Mus musculus, UniProt P28704); test: Transcriptional activation of CV-1 cells expressing murine Retinoid X receptor RXR beta; assay type: cell-based
T6 sequence (P28704 whole entry): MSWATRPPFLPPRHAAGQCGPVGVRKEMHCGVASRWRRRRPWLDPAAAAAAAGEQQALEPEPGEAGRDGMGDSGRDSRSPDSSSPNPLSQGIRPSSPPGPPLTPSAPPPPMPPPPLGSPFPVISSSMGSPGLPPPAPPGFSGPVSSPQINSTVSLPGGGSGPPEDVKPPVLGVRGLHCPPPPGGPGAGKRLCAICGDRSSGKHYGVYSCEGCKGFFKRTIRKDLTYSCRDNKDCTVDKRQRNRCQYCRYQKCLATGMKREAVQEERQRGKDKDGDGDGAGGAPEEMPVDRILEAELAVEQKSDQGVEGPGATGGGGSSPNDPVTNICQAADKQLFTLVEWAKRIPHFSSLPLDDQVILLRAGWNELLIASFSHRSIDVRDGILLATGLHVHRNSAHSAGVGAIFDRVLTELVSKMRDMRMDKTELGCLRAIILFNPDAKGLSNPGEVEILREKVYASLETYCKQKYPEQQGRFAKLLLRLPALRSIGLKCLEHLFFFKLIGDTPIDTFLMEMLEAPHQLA
Summary of the method: as §1

SCC-2 (Homo sapiens) [9] = test: Inhibition of SCC-2 cell proliferation
SCC-38 (Homo sapiens) [10] = test: Inhibition of SCC-38 cell proliferation

Compound	Inhibition (SCC-2 (Homo sapiens) [1]) [%]	Inhibition (SCC-38 (Homo sapiens) [2]) [%]	other results
CCOC(=O)c1ccc(OC(=O)c2ccc3c(c2)C(C)(C)CCN3C(C)C)cc1	5	15	–
C/C(=C\c1ccc(C(=O)O)cc1)c1ccc2c(c1)C(C)(C)CO2	1	1	–
CCCCCCCCC1CCc2cc(/C(C)=C/c3ccc(C(=O)OCC)cc3)ccc2S1 (centres undefined)	10	17	–
CCOC(=O)c1ccc(OC(=O)c2ccc3c(c2)C(C)(C)CCO3)cc1	-6	13	–
COC(=O)c1ccc(C(=O)Oc2c(C)cc3c(c2C)C(C)(C)C=C(C)O3)cc1	15	-8	–
COC(=O)c1ccc(N(OC)C(=O)c2ccc3c(c2)C(C)(C)CCO3)cc1	3	17	–
COC(=O)c1ccc(C(=O)Oc2c(C)cc3c(c2C)C(C)(C)CC(C)(C)O3)cc1	-1	9	–
CCOC(=O)c1ccc(OC(=O)c2cc3c(cc2OC)C(C)(C)COC3(C)C)cc1	52	6	–
CCOC(=O)c1ccc(OC(=O)c2cc3c(cc2OC)C(C)(C)CCC3(C)C)cc1	15	12	–
COC(=O)c1ccc(C(=O)Nc2ccc3c(c2)C(C)(C)CC(C)(C)S3)cc1	–	–	EC50 [3]: 1 µM; EC50 [4]: 0.302 µM; EC50 [5]: 0.225 µM; EC50 [6]: 0.152 µM; EC50 [7]: 0.084 µM; EC50 [8]: 1 µM; Inhibition (SCC-2 (Homo sapiens) [9]): 64%; Inhibition (SCC-38 (Homo sapiens) [10]): 37%
CCOC(=O)/C=C(C)/C=C/C=C(\C)c1ccc2c(c1)OCCO2	-33	-2	–
CCOC(=O)c1ccc(OC(=O)c2cc3c(cc2C)N(C)CCC3(C)C)cc1	9	7	–
CC1(C)CCOc2ccc(C(=O)Oc3ccc(/C=N/N=C(/N)S)cc3)cc21	19	18	EC50 [3]: > 10 µM; EC50 [4]: 1.9 µM; EC50 [5]: > 10 µM; EC50 [6]: > 10 µM; EC50 [7]: 0.294 µM; EC50 [8]: 0.084 µM
CC(/C=C/C=C(\C)c1ccc2c(c1)C(C)(C)CCS2)=C\C(=O)O	2	1	–
CCOC(=O)c1ccc(OC(=O)c2ccc3c(c2)C(C)(C)CCN3C)cc1	12	13	–
CC1=C(/C=C/C(C)=C\C=C\C(C)=C\C(=O)O)C(C)(C)CCC1 [ALITRETINOIN]	13	10	–
